In ChEMBL document CHEMBL1158493, “Amide isosteres of oroidin: assessment of antibiofilm activity and C. elegans toxicity” (J Med Chem, 2009):
Active and inactive are the calls of the source.

Tests used:
Acinetobacter baumannii = assay: Antibioflim activity in Acinetobacter baumannii ATCC 19606 after 24 hrs by general static inhibition assay; format: functional, ATCC 19606 = CIP 70.34 = JCM 6841
Summary of the method: (§1)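 Static biofilm inhibition: overnight wild-type culture subcultured to OD600 0.01 in LBNS (PA14) or LB (A. baumannii) containing compound (DMSO stocks), in PVC 96-well plates; covered, sealed, stationary 37 °C for 24 h. Wells washed with water, stained with 0.1% crystal violet for 30 min at ambient temperature, washed, and stain solubilized in 95% ethanol. Read-out is OD540.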

Pseudomonas aeruginosa [1] = assay: Antibioflim activity in Pseudomonas aeruginosa PA14 after 24 hrs by general static inhibition assay; format: functional, organism-based; summary of the method: as §1
Pseudomonas aeruginosa [2] = assay: Antibioflim activity in Pseudomonas aeruginosa PA14 at 100 uM after 24 hrs by general static inhibition assay; format: functional; conditions: PA14, 24 h; summary of the method: as §1
Pseudomonas aeruginosa [3] = assay: Antibioflim activity in Pseudomonas aeruginosa PA14 after 24 hrs by general static dispersion assay; format: functional
Summary of the method: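 Static dispersion: wild-type PA14 subcultured to OD600 0.05 in LBNS in PVC 96-well plates, sealed, biofilm formed stationary at room temperature for 24 h. Medium replaced with fresh medium plus compound, then stationary 37 °C for 24 h. Crystal violet 0.1% for 30 min, ethanol-solubilized, read at OD540. Percent dispersion is treated versus untreated established biofilm.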

Pseudomonas aeruginosa [4] = assay: Inhibition of biofilm formation against Pseudomonas aeruginosa PA14 after 24 hrs; conditions: PA14, 24 h
Pseudomonas aeruginosa [5] = assay: Antibioflim activity in Pseudomonas aeruginosa PAO1; format: functional, organism-based
Caenorhabditis elegans = assay: Toxicity in Caenorhabditis elegans L4 stage larva assessed as toxicity threshold after 6 to 7 days; format: organism-based; conditions: in vivo
Summary of the method: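 Synchronized C. elegans N2 L1s (bleach egg prep, M9 starvation) grown on NGM/OP50 at 20 °C to L4. Two L4s per well in S medium with 5% HB101, compound 100 µM–1 mM, final DMSO 0.8–1.0%, in triplicate. Plates shaken at 22.5 °C for 6–7 days. Wells scored on day 4 and day 6/7 for clearing and population size. Threshold narrowed in 100 µM steps.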

[6] = Pseudomonas aeruginosa, PA14, 24 h, read-out: IC50

| IC50 (Pseudomonas aeruginosa [1]; [6]) [µM] | IC50 (Pseudomonas aeruginosa [1]) | IC50 (Pseudomonas aeruginosa [4]) [µM] | IC50 (Pseudomonas aeruginosa [5]) [µM] | Structure (SMILES) | inhibition (INH) (Acinetobacter baumannii) [%] | inhibition at 100 µM (Pseudomonas aeruginosa [2]) [%] | Activity (Pseudomonas aeruginosa [3]) | Activity (Caenorhabditis elegans) [mM] |
| --- | --- | --- | --- | --- | --- | --- | --- | --- |
| 15.6 | – | – | – | Cl.Nc1nc(CCCNS(=O)(=O)c2ccc3ccccc3c2)c[nH]1 | 26 | 93 | inactive | – |
| – | Not Active | – | – | Cl.Nc1nc(CCCNC(=O)NCc2ccccc2)c[nH]1 | 7 | 45 | inactive | – |
| 25.7 | – | 25.7 | – | Cl.Nc1nc(CCCNC(=O)Nc2ccc(F)c(Cl)c2)c[nH]1 | 18 | 90 | 55% | – |
| – | Not Active | – | – | Cc1ccc(S(=O)(=O)NCCCc2c[nH]c(N)n2)cc1.Cl | 8 | 45 | inactive | – |
| 26.8 | – | – | – | Cl.Nc1nc(CCCNC(=S)Nc2ccccc2)c[nH]1 | 8 | 90 | inactive | – |
| 160 | – | – | 190 | Nc1ncc(/C=C/CNC(=O)c2cc(Br)c(Br)[nH]2)[nH]1 [OROIDIN] | – | – | – | 0.65 |
| – | Not Active | – | – | Cl.Nc1nc(CCCNS(=O)(=O)c2ccccc2F)c[nH]1 | 11 | 43 | inactive | – |
| – | – | – | – | CCCCCCc1cn(CCCc2c[nH]c(N)n2)nn1 | – | – | – | > 1 |
| – | – | – | – | CCCCCCNC(=O)CCCc1c[nH]c(N)n1 | – | – | – | > 1 |
| 46.2 | – | – | – | Cc1cc(C)cc(S(=O)(=O)NCCCc2c[nH]c(N)n2)c1.Cl | 17 | 87 | inactive | – |
| – | – | – | – | Cn1c(C(=O)NCCCc2c[nH]c(N)n2)cc(Br)c1Br [DIHYDROSVENTRIN] | – | – | – | 0.48 |
| 19.4 | – | – | – | Cl.Nc1nc(CCCNS(=O)(=O)c2ccc(Br)cc2)c[nH]1 | 25 | 85 | inactive | – |
| – | – | – | – | CCCCCCCCCCCc1c[nH]c(N)n1 | – | – | – | > 1 |
| 35.4 | – | – | – | CCCCCCNC(=O)NCCCc1c[nH]c(N)n1.Cl | 28 | 94 | inactive | – |
| 25.1 | – | – | – | Cl.Nc1nc(CCCNS(=O)(=O)c2ccc(C(F)(F)F)cc2)c[nH]1 | 23 | 92 | inactive | – |
| – | Not Active | – | – | Cl.Nc1nc(CCCNS(=O)(=O)c2cccc3cccnc23)c[nH]1 | 17 | 50 | inactive | – |
| – | Not Active | – | – | Cl.Nc1nc(CCCNC(=O)Nc2ccccc2)c[nH]1 | 29 | 35 | inactive | – |
| 46.7 | – | – | – | Cc1ccc(F)cc1NC(=O)NCCCc1c[nH]c(N)n1.Cl | 12 | 81 | inactive | – |
| 22.6 | – | 22.6 | – | Cl.Nc1nc(CCCNC(=S)NC2CCCCC2)c[nH]1 | 14 | 89 | 25% | – |
| – | – | – | – | CCCCCCC(CCCCCC)NC(=O)CCCc1c[nH]c(N)n1 | – | – | – | 0.95 |
| 50.4 | – | – | – | CCOc1ccc(NC(=O)NCCCc2c[nH]c(N)n2)cc1.Cl | 11 | 81 | inactive | – |
| 10.1 | – | 10.1 | – | CCCCCCS(=O)(=O)NCCCc1c[nH]c(N)n1.Cl | 24 | 80 | 42% | > 1 |
| – | Not Active | – | – | Cl.Nc1nc(CCCNS(=O)(=O)c2cccc(C(=O)O)c2)c[nH]1 | 11 | 14 | inactive | – |
| – | Not Active | – | – | CC(=O)c1cccc(NC(=O)NCCCc2c[nH]c(N)n2)c1.Cl | 11 | 69 | inactive | – |
| – | Not Active | – | – | Cl.Nc1nc(CCCNC(=O)NC2CCCCCC2)c[nH]1 | <5 | 70 | inactive | – |
